Results gathered from unrelated publications.
Compare with care: the assays were run in different laboratories.
Target: Insulin receptor (INSR, Homo sapiens, UniProt P06213)

The remaining binding of CC1CCCN1c1nccc(-c2cnn3ncccc23)n1 (stereo not shown) is reported as 86% (binding; 1 µM).
CN([C@@H]1CCc2c(CC(=O)O)c3ccccc3n2C1)S(=O)(=O)c1ccc(F)cc1 has a remaining binding of 100% (cell-free assay, competition with immobilised ligand; 1 µM).
c1cncc(-c2cccc(Nc3nccc(NC4CCCCC4)n3)c2)c1 has a remaining binding of 27% (binding, competition with immobilised ligand; 10 µM).
The remaining binding of N[C@@H]1CCN(c2nccc(-c3cnn4ncccc34)n2)C1 is reported as 100% (binding; 1 µM).
CS(=O)(=O)NCC[C@H](NC(=O)c1cncc2c1cnn2-c1ccc(F)cc1)c1ccnc(S(C)(=O)=O)c1 has a remaining binding of 92% (cell-free assay, competition with immobilised ligand; 1 µM).
The remaining binding of C=CC(=O)N1CCC(C(=O)NCC(=O)N2CCN(c3nc(-c4cnc(N)nc4C(F)F)nc(N4CCOCC4)n3)CC2)CC1 is reported as 99% (binding, competition with immobilised ligand; 1 µM).
O=C(NCCCN1CCOCC1)c1ccc(Nc2ncc(Cl)c(-c3ccc(Cl)s3)n2)cc1 has a remaining binding of 29% (binding, competition with immobilised ligand; 1 µM).
For CCCOc1ccc([C@@H]2[C@@H](C(=O)O)[C@H](c3ccc4c(c3)OCO4)CN2CC(=O)Nc2c(CC)cccc2CC)cc1, the remaining binding was 89% (cell-free assay, competition with immobilised ligand; 1 µM).
The remaining binding of O=C(Nc1c[nH]nc1C(=O)NC1CCNCC1)c1cc(F)cc(F)c1 is reported as 100% (binding, competition with immobilised ligand; 1 µM).
For O=C(NCCCN1CCOCC1)c1ccc(Nc2nccc(-c3cc4ccccc4s3)n2)cc1, the remaining binding was 95% (binding, competition with immobilised ligand; 1 µM).
With CN(C)c1ncnc(-c2ccc3nc(Nc4cc(CN5CCN(C(=O)CC(F)(F)F)CC5)ccn4)[nH]c3c2)c1Cl the remaining binding was 100% (cell-free assay, competition with immobilised ligand; 1 µM).
CCN1CCN(Cc2ccc(C(=O)Nc3ccc(C)c(Oc4ccc5c(c4)CC(=O)N5)c3)cc2C(F)(F)F)CC1 has a remaining binding of 77% (binding, competition with immobilised ligand; 1 µM).
With C[C@@H]1CN(c2ccc3ncc(-c4ccc5[nH]nc(C6CC6)c5c4)n3n2)C[C@H](C)O1 the remaining binding was 81% (binding, competition with immobilised ligand; 0.5 µM).
For O=C(Nc1cccnn1)N1CCC(=Cc2cccc(Oc3ccc(C(F)(F)F)cn3)c2)CC1, the remaining binding was 100% (cell-free assay, competition with immobilised ligand; 1 µM).
Cc1cnn2ncc(-c3ccnc(N(C)C)n3)c2c1 gave a remaining binding of 68% (binding; 1 µM).
With COc1cnc(Nc2cccc(S(N)(=O)=O)c2)nc1N1CCN(c2ccccc2)C(=O)C1 the remaining binding was 96% (binding, competition with immobilised ligand; 1 µM).
For COc1ncc2cc3ccccc3nc2c1C#N, the remaining binding was 100% (cell-free assay, competition with immobilised ligand; 5 µM).
C[C@@H]1CCN(c2nccc(-c3cnn4ncccc34)n2)C1 has a remaining binding of 72% (binding; 1 µM).
For Cc1cc(NC(=O)c2cccc(S(F)(F)(F)(F)F)c2)cc(-n2ccn3nc(-c4cccnc4)cc23)c1, the remaining binding was 100% (cell-free assay, competition with immobilised ligand; 1 µM).
With C[C@@H](c1ccc(-n2cnc3c(N)ncnc32)cc1)N1CCc2nn(C)c(Cc3ccccc3)c2C1=O the remaining binding was 100% (binding, competition with immobilised ligand; 0.1 µM).
F[C@@H]1CCN(c2nccc(-c3cnn4ncccc34)n2)C1 gave a remaining binding of 91% (binding; 1 µM).
The remaining binding of CCC(=O)N[C@H]1CC[C@@H](C(=O)N(C)c2ccc(-c3nc4ccccc4o3)cc2)C1 is reported as 91% (cell-free assay, competition with immobilised ligand; 1 µM).
For O=C(c1ccc(Nc2ncc(Cl)c(-c3cc4ccccc4s3)n2)cc1)N1CCC(N2CCCC2)CC1, the remaining binding was 6.1% (binding, competition with immobilised ligand; 1 µM).
With Cn1nc(C(F)(F)F)cc1-c1cnc(N2CCc3cc(S(=O)(=O)Nc4c(F)cc(Cl)cc4F)cc(N4CCCC4=O)c32)nc1 the remaining binding was 89% (cell-free assay, competition with immobilised ligand; 1 µM).
With CN(C)c1nccc(-c2cnn3ncccc23)n1 the remaining binding was 79% (binding; 1 µM).
